Measurements as given in ChEMBL document CHEMBL5058577, “EUbOPEN Chemogenomics Library 2 (Multiplex)” (2022).

Tested on: U2OS
Assay: Multiplex assay against U2OS
Assay type: toxicity, cell-based
Conditions: human
Summary of the method: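 With compound added, live cells were imaged on a CQ1 microscope at 37°C and 5% CO2; staining with Hoechst33342, BioTracker Green Microtubule Cytoskeleton Dye, MitoTracker Red and Annexin V Alexa Fluor 680 had been done at seeding. The CellPathfinder machine-learning gating scheme split cells into Hoechst high-intensity objects or normal cells, normal cells into healthy, pyknosed or fragmented nuclei, and pyknosed cells into mitotic or apoptotic. The tubulin, mitochondrial-mass and membrane-permeability phenotypes are per cents of healthy-nucleus cells.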

[1] = 12 h, 1 µM, compound concentration 1 uM, replicate 1
[2] = 12 h, 1 µM, compound concentration 1 uM, replicate 2
[3] = 12 h, 10 µM, compound concentration 10 uM, replicate 1
[4] = 12 h, 10 µM, compound concentration 10 uM, replicate 2
[5] = 24 h, 1 µM, compound concentration 1 uM, replicate 1
[6] = 24 h, 1 µM, compound concentration 1 uM, replicate 2
[7] = 24 h, 10 µM, compound concentration 10 uM, replicate 1
[8] = 24 h, 10 µM, compound concentration 10 uM, replicate 2
[9] = 48 h, 1 µM, compound concentration 1 uM, replicate 1
[10] = 48 h, 1 µM, compound concentration 1 uM, replicate 2
[11] = 48 h, 10 µM, compound concentration 10 uM, replicate 1
[12] = 48 h, 10 µM, compound concentration 10 uM, replicate 2

Structure (SMILES): COc1cc2nc(N3CCN(C(=O)c4ccco4)CC3)nc(N)c2cc1OC.Cl [PRAZOSIN HYDROCHLORIDE]
- Population Apoptotic (%) [1]: 88%
- Population Fragmented Nuclei (%) [1]: 21%
- Population Healthy Nuclei (%) [1]: 70%
- Population Hoechst High Intensity Objects (%) [1]: 2%
- Population Membrane Permeable-Phenotype (%) [1]: 4%
- Population Mitochondria Different-Phenotype (%) [1]: 2%
- Population Mitotic Cells (%) [1]: 11%
- Population Normal (%) [1]: 97%
- Population Pyknosed Nuclei (%) [1]: 7%
- Population Tubulin-Different-Phenotype (%) [1]: 1%
- Total Cell Count [1]: 235
- Population Apoptotic (%) [2]: 94%
- Population Fragmented Nuclei (%) [2]: 18%
- Population Healthy Nuclei (%) [2]: 69%
- Population Hoechst High Intensity Objects (%) [2]: 1%
- Population Membrane Permeable-Phenotype (%) [2]: 5%
- Population Mitochondria Different-Phenotype (%) [2]: 7%
- Population Mitotic Cells (%) [2]: 5%
- Population Normal (%) [2]: 98%
- Population Pyknosed Nuclei (%) [2]: 12%
- Population Tubulin-Different-Phenotype (%) [2]: 8%
- Total Cell Count [2]: 159
- Population Apoptotic (%) [3]: 86%
- Population Fragmented Nuclei (%) [3]: 25%
- Population Healthy Nuclei (%) [3]: 67%
- Population Hoechst High Intensity Objects (%) [3]: 3%
- Population Membrane Permeable-Phenotype (%) [3]: 12%
- Population Mitochondria Different-Phenotype (%) [3]: 2%
- Population Mitotic Cells (%) [3]: 13%
- Population Normal (%) [3]: 96%
- Population Pyknosed Nuclei (%) [3]: 7%
- Population Tubulin-Different-Phenotype (%) [3]: 6%
- Total Cell Count [3]: 216
- Population Apoptotic (%) [4]: 72%
- Population Fragmented Nuclei (%) [4]: 15%
- Population Healthy Nuclei (%) [4]: 74%
- Population Hoechst High Intensity Objects (%) [4]: 0%
- Population Membrane Permeable-Phenotype (%) [4]: 4%
- Population Mitochondria Different-Phenotype (%) [4]: 5%
- Population Mitotic Cells (%) [4]: 27%
- Population Normal (%) [4]: 99%
- Population Pyknosed Nuclei (%) [4]: 9%
- Population Tubulin-Different-Phenotype (%) [4]: 7%
- Total Cell Count [4]: 114
- Population Apoptotic (%) [5]: 95%
- Population Fragmented Nuclei (%) [5]: 22%
- Population Healthy Nuclei (%) [5]: 69%
- Population Hoechst High Intensity Objects (%) [5]: 1%
- Population Membrane Permeable-Phenotype (%) [5]: 8%
- Population Mitochondria Different-Phenotype (%) [5]: 2%
- Population Mitotic Cells (%) [5]: 4%
- Population Normal (%) [5]: 98%
- Population Pyknosed Nuclei (%) [5]: 7%
- Population Tubulin-Different-Phenotype (%) [5]: 4%
- Total Cell Count [5]: 273
- Population Apoptotic (%) [6]: 100%
- Population Fragmented Nuclei (%) [6]: 15%
- Population Healthy Nuclei (%) [6]: 74%
- Population Hoechst High Intensity Objects (%) [6]: 0%
- Population Membrane Permeable-Phenotype (%) [6]: 10%
- Population Mitochondria Different-Phenotype (%) [6]: 5%
- Population Mitotic Cells (%) [6]: 0%
- Population Normal (%) [6]: 100%
- Population Pyknosed Nuclei (%) [6]: 10%
- Population Tubulin-Different-Phenotype (%) [6]: 9%
- Total Cell Count [6]: 188
- Population Apoptotic (%) [7]: 78%
- Population Fragmented Nuclei (%) [7]: 23%
- Population Healthy Nuclei (%) [7]: 68%
- Population Hoechst High Intensity Objects (%) [7]: 2%
- Population Membrane Permeable-Phenotype (%) [7]: 8%
- Population Mitochondria Different-Phenotype (%) [7]: 6%
- Population Mitotic Cells (%) [7]: 21%
- Population Normal (%) [7]: 97%
- Population Pyknosed Nuclei (%) [7]: 7%
- Population Tubulin-Different-Phenotype (%) [7]: 6%
- Total Cell Count [7]: 244
- Population Apoptotic (%) [8]: 85%
- Population Fragmented Nuclei (%) [8]: 13%
- Population Healthy Nuclei (%) [8]: 71%
- Population Hoechst High Intensity Objects (%) [8]: 1%
- Population Membrane Permeable-Phenotype (%) [8]: 7%
- Population Mitochondria Different-Phenotype (%) [8]: 5%
- Population Mitotic Cells (%) [8]: 14%
- Population Normal (%) [8]: 98%
- Population Pyknosed Nuclei (%) [8]: 15%
- Population Tubulin-Different-Phenotype (%) [8]: 4%
- Total Cell Count [8]: 138
- Population Apoptotic (%) [9]: 94%
- Population Fragmented Nuclei (%) [9]: 16%
- Population Healthy Nuclei (%) [9]: 74%
- Population Hoechst High Intensity Objects (%) [9]: 2%
- Population Membrane Permeable-Phenotype (%) [9]: 6%
- Population Mitochondria Different-Phenotype (%) [9]: 2%
- Population Mitotic Cells (%) [9]: 5%
- Population Normal (%) [9]: 97%
- Population Pyknosed Nuclei (%) [9]: 9%
- Population Tubulin-Different-Phenotype (%) [9]: 2%
- Total Cell Count [9]: 388
- Population Apoptotic (%) [10]: 100%
- Population Fragmented Nuclei (%) [10]: 15%
- Population Healthy Nuclei (%) [10]: 77%
- Population Hoechst High Intensity Objects (%) [10]: 1%
- Population Membrane Permeable-Phenotype (%) [10]: 7%
- Population Mitochondria Different-Phenotype (%) [10]: 7%
- Population Mitotic Cells (%) [10]: 0%
- Population Normal (%) [10]: 98%
- Population Pyknosed Nuclei (%) [10]: 7%
- Population Tubulin-Different-Phenotype (%) [10]: 5%
- Total Cell Count [10]: 266
- Population Apoptotic (%) [11]: 96%
- Population Fragmented Nuclei (%) [11]: 20%
- Population Healthy Nuclei (%) [11]: 71%
- Population Hoechst High Intensity Objects (%) [11]: 1%
- Population Membrane Permeable-Phenotype (%) [11]: 5%
- Population Mitochondria Different-Phenotype (%) [11]: 2%
- Population Mitotic Cells (%) [11]: 3%
- Population Normal (%) [11]: 98%
- Population Pyknosed Nuclei (%) [11]: 8%
- Population Tubulin-Different-Phenotype (%) [11]: 3%
- Total Cell Count [11]: 341
- Population Apoptotic (%) [12]: 94%
- Population Fragmented Nuclei (%) [12]: 15%
- Population Healthy Nuclei (%) [12]: 76%
- Population Hoechst High Intensity Objects (%) [12]: 2%
- Population Mitochondria Different-Phenotype (%) [12]: 6%
- Population Mitotic Cells (%) [12]: 5%
- Population Normal (%) [12]: 97%
- Total Cell Count [12]: 208

Structure (SMILES): COc1c(Nc2ccc(S(C)(=O)=O)nc2C)ncnc1OC1CCN(C(=O)OC(C)C)CC1 [ADP-597]
- Population Apoptotic (%) [1]: 82%
- Population Fragmented Nuclei (%) [1]: 23%
- Population Healthy Nuclei (%) [1]: 68%
- Population Hoechst High Intensity Objects (%) [1]: 2%
- Population Membrane Permeable-Phenotype (%) [1]: 7%
- Population Mitochondria Different-Phenotype (%) [1]: 1%
- Population Mitotic Cells (%) [1]: 17%
- Population Normal (%) [1]: 97%
- Population Pyknosed Nuclei (%) [1]: 8%
- Population Tubulin-Different-Phenotype (%) [1]: 5%
- Total Cell Count [1]: 208
- Population Apoptotic (%) [2]: 75%
- Population Fragmented Nuclei (%) [2]: 13%
- Population Healthy Nuclei (%) [2]: 78%
- Population Hoechst High Intensity Objects (%) [2]: 3%
- Population Membrane Permeable-Phenotype (%) [2]: 11%
- Population Mitotic Cells (%) [2]: 25%
- Population Normal (%) [2]: 96%
- Population Tubulin-Different-Phenotype (%) [2]: 2%
- Total Cell Count [2]: 95
- Population Apoptotic (%) [3]: 93%
- Population Fragmented Nuclei (%) [3]: 27%
- Population Healthy Nuclei (%) [3]: 60%
- Population Hoechst High Intensity Objects (%) [3]: 8%
- Population Membrane Permeable-Phenotype (%) [3]: 7%
- Population Mitochondria Different-Phenotype (%) [3]: 2%
- Population Mitotic Cells (%) [3]: 6%
- Population Normal (%) [3]: 91%
- Population Pyknosed Nuclei (%) [3]: 11%
- Population Tubulin-Different-Phenotype (%) [3]: 4%
- Total Cell Count [3]: 266
- Population Apoptotic (%) [4]: 85%
- Population Fragmented Nuclei (%) [4]: 10%
- Population Healthy Nuclei (%) [4]: 77%
- Population Hoechst High Intensity Objects (%) [4]: 4%
- Population Mitochondria Different-Phenotype (%) [4]: 3%
- Population Mitotic Cells (%) [4]: 14%
- Population Normal (%) [4]: 95%
- Population Tubulin-Different-Phenotype (%) [4]: 1%
- Total Cell Count [4]: 128
- Population Apoptotic (%) [5]: 88%
- Population Fragmented Nuclei (%) [5]: 24%
- Population Healthy Nuclei (%) [5]: 67%
- Population Hoechst High Intensity Objects (%) [5]: 3%
- Population Membrane Permeable-Phenotype (%) [5]: 7%
- Population Mitochondria Different-Phenotype (%) [5]: 3%
- Population Mitotic Cells (%) [5]: 11%
- Population Normal (%) [5]: 96%
- Population Pyknosed Nuclei (%) [5]: 7%
- Population Tubulin-Different-Phenotype (%) [5]: 3%
- Total Cell Count [5]: 239
- Population Apoptotic (%) [6]: 80%
- Population Fragmented Nuclei (%) [6]: 12%
- Population Healthy Nuclei (%) [6]: 79%
- Population Membrane Permeable-Phenotype (%) [6]: 8%
- Population Mitotic Cells (%) [6]: 20%
- Population Pyknosed Nuclei (%) [6]: 8%
- Population Tubulin-Different-Phenotype (%) [6]: 5%
- Total Cell Count [6]: 129
- Population Apoptotic (%) [7]: 88%
- Population Fragmented Nuclei (%) [7]: 30%
- Population Healthy Nuclei (%) [7]: 61%
- Population Hoechst High Intensity Objects (%) [7]: 6%
- Population Membrane Permeable-Phenotype (%) [7]: 8%
- Population Mitochondria Different-Phenotype (%) [7]: 2%
- Population Mitotic Cells (%) [7]: 12%
- Population Normal (%) [7]: 93%
- Population Pyknosed Nuclei (%) [7]: 8%
- Population Tubulin-Different-Phenotype (%) [7]: 4%
- Total Cell Count [7]: 305
- Population Apoptotic (%) [8]: 83%
- Population Fragmented Nuclei (%) [8]: 11%
- Population Healthy Nuclei (%) [8]: 80%
- Population Hoechst High Intensity Objects (%) [8]: 5%
- Population Membrane Permeable-Phenotype (%) [8]: 6%
- Population Mitochondria Different-Phenotype (%) [8]: 4%
- Population Mitotic Cells (%) [8]: 16%
- Population Normal (%) [8]: 94%
- Population Tubulin-Different-Phenotype (%) [8]: 1%
- Total Cell Count [8]: 155
- Population Apoptotic (%) [9]: 80%
- Population Fragmented Nuclei (%) [9]: 19%
- Population Healthy Nuclei (%) [9]: 72%
- Population Hoechst High Intensity Objects (%) [9]: 2%
- Population Membrane Permeable-Phenotype (%) [9]: 6%
- Population Mitochondria Different-Phenotype (%) [9]: 5%
- Population Mitotic Cells (%) [9]: 19%
- Population Normal (%) [9]: 97%
- Population Pyknosed Nuclei (%) [9]: 7%
- Population Tubulin-Different-Phenotype (%) [9]: 2%
- Total Cell Count [9]: 339
- Population Apoptotic (%) [10]: 81%
- Population Fragmented Nuclei (%) [10]: 20%
- Population Healthy Nuclei (%) [10]: 67%
- Population Membrane Permeable-Phenotype (%) [10]: 5%
- Population Mitochondria Different-Phenotype (%) [10]: 4%
- Population Mitotic Cells (%) [10]: 18%
- Population Pyknosed Nuclei (%) [10]: 12%
- Total Cell Count [10]: 185
- Population Apoptotic (%) [11]: 79%
- Population Fragmented Nuclei (%) [11]: 24%
- Population Healthy Nuclei (%) [11]: 62%
- Population Hoechst High Intensity Objects (%) [11]: 6%
- Population Membrane Permeable-Phenotype (%) [11]: 6%
- Population Mitochondria Different-Phenotype (%) [11]: 4%
- Population Mitotic Cells (%) [11]: 20%
- Population Normal (%) [11]: 93%
- Population Pyknosed Nuclei (%) [11]: 13%
- Population Tubulin-Different-Phenotype (%) [11]: 2%
- Total Cell Count [11]: 356
- Population Apoptotic (%) [12]: 92%
- Population Fragmented Nuclei (%) [12]: 10%
- Population Healthy Nuclei (%) [12]: 77%
- Population Hoechst High Intensity Objects (%) [12]: 3%
- Population Membrane Permeable-Phenotype (%) [12]: 4%
- Population Mitochondria Different-Phenotype (%) [12]: 0%
- Population Mitotic Cells (%) [12]: 8%
- Population Normal (%) [12]: 96%
- Population Pyknosed Nuclei (%) [12]: 11%
- Total Cell Count [12]: 223
